Read-outs that look alike come from different tables or passages of the source.
Columns and labels:
SAMHD1 [1] = target: T1, SAMHD1 (Homo sapiens, UniProt Q9Y3Z3); test: malachite green; assay type: biochemical; conditions: for IC50: 50 μM GTP and 50 μM dATP, 11-point dose response; for inhibition at 500 µM: read-out: dNTPase inhibition (%, [I] = 500 μM)
SAMHD1 A1 site = SAMHD1 A1 site (Homo sapiens, UniProt Q9Y3Z3); test: fluorescence anisotropy competitive binding assay with 5′-FAM-pdGpdGpdG-3′ probe; conditions: competition with 5′ FAM-pdGpdGpdG-3′ probe
Chain of SAMHD1 A1 site (Q9Y3Z3 whole entry): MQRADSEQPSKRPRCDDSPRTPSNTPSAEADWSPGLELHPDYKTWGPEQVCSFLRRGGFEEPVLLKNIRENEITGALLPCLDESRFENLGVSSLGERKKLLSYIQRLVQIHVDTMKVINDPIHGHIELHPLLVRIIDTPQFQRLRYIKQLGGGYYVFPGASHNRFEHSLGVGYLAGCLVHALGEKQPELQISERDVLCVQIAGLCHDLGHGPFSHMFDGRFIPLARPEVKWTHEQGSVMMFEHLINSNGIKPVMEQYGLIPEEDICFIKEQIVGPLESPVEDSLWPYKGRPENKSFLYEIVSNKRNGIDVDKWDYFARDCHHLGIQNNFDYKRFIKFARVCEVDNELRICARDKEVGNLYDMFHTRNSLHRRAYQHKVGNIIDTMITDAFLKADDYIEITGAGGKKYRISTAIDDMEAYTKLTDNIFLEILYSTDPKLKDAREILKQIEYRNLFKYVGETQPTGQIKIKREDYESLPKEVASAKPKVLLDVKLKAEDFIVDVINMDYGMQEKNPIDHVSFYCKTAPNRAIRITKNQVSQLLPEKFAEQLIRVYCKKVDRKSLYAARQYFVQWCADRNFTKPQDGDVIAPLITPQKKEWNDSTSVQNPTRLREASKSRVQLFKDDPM

SAMHD1 [2] = target: T1, SAMHD1; test: glutaraldehyde protein cross-linking assay of oligomeric state; conditions: for D (%), dimer / T (%), tetramer: 500 μM ligand, 600 nM SAMHD1; for effect on oligomeric state: 500 μM analog (dGTPαS 100 μM), 0.6 μM SAMHD1
[3] = target: SAMHD1 binding to ssRNA32 (Homo sapiens, UniProt Q9Y3Z3); test: fluorescence anisotropy displacement of 5′-FAM-labeled ssRNA32; conditions: read-out: EC50 ssRNA displacement; 1 μM SAMHD1, 0.5 μM ssRNA32
Chain of SAMHD1 binding to ssRNA32 (Q9Y3Z3 whole entry): as above
Method in brief: (§1)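 SAMHD1 (1 μM) was preincubated with 0.5 μM 5′-FAM-labelled 32mer ssDNA or ssRNA; the two strands have identical base sequences. […] SD from triplicate experiments.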

[4] = target: SAMHD1 binding to ssDNA32 (Homo sapiens, UniProt Q9Y3Z3); test: fluorescence anisotropy displacement of 5′-FAM-labeled ssDNA32; conditions: read-out: EC50 ssDNA displacement; 1 μM SAMHD1, 0.5 μM ssDNA32
Chain of SAMHD1 binding to ssDNA32 (Q9Y3Z3 whole entry): as above
Method in brief: as §1

T1 sequence (Q9Y3Z3 whole entry): as above

Row | Kd (SAMHD1 A1 site; binding Kd (μM)) [µM] | D (%), dimer (SAMHD1 [2]) [%] | T (%), tetramer (SAMHD1 [2]) [%] | Kd (SAMHD1 A1 site; read-out: binding Kd) [µM] | Structure (SMILES) | other results
1 | 500 ± 185 | 64 | 0 |  | Nc1nc2c(ncn2[C@@H]2O[C@H](CO)[C@@H](O)[C@H]2O)c(=O)[nH]1 [rG, guanosine] | inhibition at 500 µM (SAMHD1 [1]): 6 ± 8.5%
2 | > 1000 | 37 | 0 |  | Nc1nc2c([nH]c(=O)n2[C@H]2C[C@H](O)[C@@H](CO)O2)c(=O)[nH]1 [Compound 8-oxo-dG, 8-oxo-deoxyguanosine] | 
3 |  | 88 | 0 | 210 ± 32 | Nc1nc2c(ncn2[C@@H]2O[C@H](COP(=O)(O)OP(=O)(O)O)[C@@H](O)[C@H]2O)c(=O)[nH]1 [GDP] | effect on oligomeric state (SAMHD1 [2]): can induce dimerization
4 |  | 93 | 0 | 70 ± 13 | Nc1nc2c(ncn2[C@H]2C[C@H](OP(=O)(O)O[C@H]3C[C@H](n4cnc5c(N)ncnc54)O[C@@H]3CO)[C@@H](CO)O2)c(=O)[nH]1 [5′-dGpdA-5′] | 
5 |  | 91 | 0 | 140 ± 43 | Nc1nc2c(ncn2[C@H]2C[C@H](O)[C@@H](COP(=O)(O)O)O2)c(=O)[nH]1 [dGMP] | IC50 (SAMHD1 [1]): 110 ± 47 µM

Continued, compound first:

Row | Structure (SMILES) | Kd (SAMHD1 A1 site; binding Kd (μM)) [µM] | D (%), dimer (SAMHD1 [2]) [%] | T (%), tetramer (SAMHD1 [2]) [%] | Kd (SAMHD1 A1 site; read-out: binding Kd) [µM] | other results
6 | O=C(O)c1cccc(-c2cccc(Br)c2)c1 [Compound 1023, 3′-bromobiphenyl-3-carboxylic acid] | > 500 | 17 | 0 |  | IC50 (SAMHD1 [1]; IC50 (μM)): 220 ± 150 µM
7 | Cn1c[n+]([C@@H]2O[C@H](COP(=O)([O-])OP(=O)(O)OP(=O)(O)O)[C@@H](O)[C@H]2O)c2nc(N)[nH]c(=O)c21 [Compound 7-Me-GTP] |  |  |  | > 1000 | 
8 | Nc1nc2c(ncn2[C@H]2C[C@H](O)[C@@H](COP(O)(=S)OP(=O)(O)OP(=O)(O)O)O2)c(=O)[nH]1 (some centres unmarked) [dGTPαS] |  |  |  |  | effect on oligomeric state (SAMHD1 [2]): induced tetramerization
9 | Nc1nc2c(nc(Br)n2[C@H]2C[C@H](O)[C@@H](CO)O2)c(=O)[nH]1 [Compound 8-bromo-dG, 8-bromo-deoxyguanosine] | > 1000 | 62 | 0 |  | 
10 | Nc1ncnc2c1ncn2[C@H]1C[C@H](O)[C@@H](COP(=O)(O)O)O1 [dAMP] |  | 32 | 0 | > 1000 | 
11 | Nc1nc2c(ncn2COCCO)c(=O)[nH]1 [acyclovir] |  | 78 | 0 |  | inhibition at 500 µM (SAMHD1 [1]): 68 ± 31%
12 | Nc1nc2c(ncn2[C@@H]2O[C@H](COP(=O)(O)OP(=O)(O)OP(=O)(O)O)[C@@H](O)[C@H]2O)c(=O)[nH]1 [GTP] |  |  | 30 | 61 ± 11 | EC50 [3]: 170 ± 32 µM; EC50 [4]: 89 ± 25 µM; effect on oligomeric state (SAMHD1 [2]): induced complete dimerization
13 | Nc1nc2c(ncn2[C@H]2C[C@H](O)[C@@H](CO)O2)c(=O)[nH]1 [dG, deoxyguanosine] | 79 ± 20 | 80 | 0 |  | IC50 (SAMHD1 [1]; IC50 (μM)): 130 ± 89 µM; inhibition at 500 µM (SAMHD1 [1]): 65 ± 2.4%
14 | Nc1nc2c(ncn2[C@@H]2O[C@H](COP(=O)(O)O)[C@@H](O)[C@H]2O)c(=O)[nH]1 [GMP] |  | 87 | 0 | 110 ± 41 | 
15 | Nc1nc2c(ncn2[C@H]2C[C@H](O)[C@@H](COP(=O)(O)OP(=O)(O)O)O2)c(=O)[nH]1 [dGDP] |  | 39 | 56 | 130 ± 28 | effect on oligomeric state (SAMHD1 [2]): induced tetramerization
